Our source for the Activity, K and CC50 values is ChEMBL document CHEMBL3352171, “Synthesis and biological evaluation of andrographolide analogues as anti-cancer agents” (Eur J Med Chem, 2014).

Series [1] deals with HEK293. Briefly: Induction of cell cycle arrest in HEK293 cells assessed as accumulation at G2/M phase at 20 uM after 48 hrs by propidium iodide staining based flow cytometry (reference value: 2.63 +/- 0.7%). It counts as functional, Homo sapiens.
The nature of series [2]: Drug hydrolysis in pH 7.4 PBS buffer assessed as first order rate constant for andrographolide formation by HPLC method. It counts as physicochemical. The essentials:
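Compound in PBS pH 7.4 without enzyme; unreacted parent quantified by HPLC at time intervals. Decay fitted to first-order rate equation to give rate constant and half-life.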

For series [3], the system named is HEK293. Description: Induction of cell cycle arrest in HEK293 cells assessed as accumulation at S phase at 15 uM after 48 hrs by propidium iodide staining based flow cytometry (reference value: 19.9 +/- 0.5%). It counts as functional, Homo sapiens.
The test system of series [4] is HEK293. Briefly: Increase in PARP cleavage in p53 deficient HEK293 cells at LC50 level after 48 hrs by Western blot method. As to conditions: Homo sapiens. It counts as functional, cell-based.
Series [5] concerns HEK293. Description: Reduction in Bcl-xL expression in HEK293 cells at LC50 level after 48 hrs by Western blot method. It counts as functional, cell-based. To be noted: Homo sapiens. On the technique in general: Immunoblotting shows a protein as a band on a membrane.
The test system of series [6] is HEK293. Description: Increase in PARP cleavage in HEK293 cells at LC50 level after 48 hrs by Western blot method. It counts as functional, cell-based. To be noted: Homo sapiens.
Series [7] concerns HEK293. Briefly: Induction of apoptosis in HEK293 cells at 15 uM after 48 hrs by propidium iodide staining based flow cytometry (reference value: 24.26 +/- 0.8%). It counts as functional, Homo sapiens. In general terms: In flow cytometry, cells or beads pass a laser one at a time.
The subject of series [8] is HEK293. Briefly: Cytotoxicity against HEK293 cells after 48 hrs by MTT assay. It counts as functional. To be noted: Homo sapiens, HEK293, 48 h; read-out: LC50 (the source's name). In a few lines:
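Cells seeded at 10,000 per well and exposed to increasing compound concentrations for 48 h. After a PBS wash, MTT (2.5 mg/mL) was added for 6 h at 37 °C, then detergent (10% NP-40, 4 mM HCl), and absorbance was read at 570 nm. LC50 is the concentration causing 50% cell death. Values are means of three independent experiments.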
(Tetrazolium assays rely on reduction of a dye to a coloured formazan, in cell work by metabolically active cells.)

Series [9] can be described thus: Induction of DNA adduct formation (unknown origin) using guanosine in presence of glacial acetic acid at 75 degC incubated for 12 hrs by LC-MS method. In a few lines:
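Model reaction of compound with guanosine in glacial acetic acid at 75 °C, heated up to 12 h; adduct sought by TLC and LCMS.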

For a further series, the species on record is Bos taurus. Briefly: Induction of conformational changes in calf thymus DNA assessed as B-DNA conformation changes at 100 uM after 2 hrs by CD spectroscopy.
For series [10], the system named is HEK293. Description: Induction of cell cycle arrest in HEK293 cells assessed as accumulation at G2/M phase at 5 uM after 48 hrs by propidium iodide staining based flow cytometry (reference value: 2.63 +/- 0.7%). It counts as functional, Homo sapiens.
In series [11] the test system is HEK293. Briefly: Reduction in Bcl-xL expression in p53 deficient HEK293 cells at LC50 level after 48 hrs by Western blot method. It counts as functional, cell-based. As to conditions: Homo sapiens.

Activity calls are given as the source filed them. The calls are words filed in the database; no cut-off is given here.

In the case of `C=C1CC[C@@H]2[C@](C)(CO)[C@H](O)CC[C@@]2(C)[C@@H]1C/C=C1/C(=O)OC[C@H]1OC(=O)CI`, the Activity in the series on HEK293 [1] is on record as 0.69%; with HEK293 [3], 5.67%; in the series on HEK293 [7], 78.5%; with HEK293 [10] it was 2.14%. In series [2], the K was 0.02 min⁻¹. In addition, the outcome (with HEK293 [4]; in [9]; in the series filed under Bos taurus; in the series on HEK293 [11]) was inactive. For the same compound, the outcome in the series with HEK293 [5] and in the series with HEK293 [6] was Active. Also, the CC50 in the series on HEK293 [8] worked out at 8 µM.
